KLK5 inh – blocks human kallikrein 5 protease activity. inhibition, % at 5 µM. recombinant hK5, fluorogenic AMC substrate cleavage. Q9Y337. AID 873. 210,000 compounds, 0.59% hits;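 active = inhibition of 40% or more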;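 also: 0% = enzyme controls without compound and 100% = no-enzyme blanks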
FXIIa inh – factor XIIa (human) inhibition. AID 800. purified FXIIa, Boc-QGR-AMC fluorogenic substrate, 2 h. inhibition, % at 5 µM. 220,000 compounds, 0.3% hits. P00748; in the data active = inhibition above about 40%;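 also: 0% = enzyme with no compound and 100% = blank without enzyme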
FXIa inh 1536 – inhibitors of human coagulation factor XIa. P03951. purified FXIa, Boc-Glu-Ala-Arg-AMC fluorogenic substrate. inhibition, % at 5 µM. 220,000 compounds, 0.14% hits. AID 798;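 active = inhibition of at least 40%; inactive = inhibition below 40%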;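 also: fluorescence of freed AMC excited at 355 nm; 0% = enzyme without compound and 100% = no enzyme blank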
Target sequence (P03951 19-387 limits assumed): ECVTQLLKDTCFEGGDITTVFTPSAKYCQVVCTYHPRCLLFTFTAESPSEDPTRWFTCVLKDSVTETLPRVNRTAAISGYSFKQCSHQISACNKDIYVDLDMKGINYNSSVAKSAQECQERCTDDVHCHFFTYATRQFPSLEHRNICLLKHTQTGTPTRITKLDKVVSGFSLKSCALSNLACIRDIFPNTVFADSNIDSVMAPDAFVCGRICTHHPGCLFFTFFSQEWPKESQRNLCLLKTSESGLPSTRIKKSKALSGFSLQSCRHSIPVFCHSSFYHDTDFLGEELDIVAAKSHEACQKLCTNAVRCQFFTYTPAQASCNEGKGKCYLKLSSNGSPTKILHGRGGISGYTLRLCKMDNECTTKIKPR
Target sequence (P03951 388-625 limits assumed): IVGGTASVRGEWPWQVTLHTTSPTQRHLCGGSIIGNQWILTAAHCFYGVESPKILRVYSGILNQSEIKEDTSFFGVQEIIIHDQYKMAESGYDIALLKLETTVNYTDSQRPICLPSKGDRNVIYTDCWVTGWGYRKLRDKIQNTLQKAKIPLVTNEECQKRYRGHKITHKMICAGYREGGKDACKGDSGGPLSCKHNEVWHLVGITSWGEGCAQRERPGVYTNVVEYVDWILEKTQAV
thrombin 1536 – inhibitors of human thrombin; P00734; AID 1046; 220,000 compounds, 0.26% hits; alpha-thrombin, Boc-VPR-AMC fluorogenic substrate cleavage; inhibition, % at 5 µM;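 active = inhibition at or above 40%; inactive = inhibition below 40%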;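 also: 0% = enzyme with no compound and 100% = wells without enzyme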
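Material: human alpha-thrombin protein. Incubation: reaction at ambient temperature. Technique: fluorescence of released AMC, ex 355 nm, em 460 nm. Control set: no-compound enzyme wells and no-enzyme blanks. Also added: Boc-VPR-AMC substrate, 15 µM final. Buffer or medium: pH 7.5 Tris (50 mM) with NaCl 150 mM, Tween 20 0.05%.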
Starred values were filed as active, the others as inactive; . = no result shown. In the library only some 1% were active in any assay of this set; here they are far more common.

SMILES	KLK5 inh	FXIIa inh	FXIa inh 1536	thrombin 1536
NC(=O)c1c(N)sc2c1CCCCC2	4	28	11	-3
COc1cccc(Sc2ccccc2/C=N/NC(N)=O)c1	-3	5	4	.
Cn1nc(C(=O)Nc2nc(-c3ccc(F)cc3)cs2)ccc1=O	61*	39	105*	2
O=C(c1ccco1)N1CCN(S(=O)(=O)c2ccc(S(=O)(=O)NC3CCCCC3)cc2)CC1	6	17	5	3
Cc1nnc(SCc2cccc(Oc3ccccc3)c2)n1N	59*	-1	3	26
O=C(O)/C(=C\C(=O)c1ccccc1)Nc1ccccc1	4	3	-6	-2
O=C(CCC1CCCN(C(=O)C2(c3ccccc3)CC2)C1)N1CCN(c2ccccn2)CC1 (stereo not given)	0	9	-4	96*
Cc1nc(SCC(=O)c2ccccc2)[nH]c(=O)c1Oc1ccc(Cl)cc1	64*	22	29	34
CCCCCC(=O)Nc1cccc(C2=NOC3(C2)C[C@@H](C(N)=O)N(C(=O)c2cc([N+](=O)[O-])cc([N+](=O)[O-])c2)C3)c1 (stereo not given in full)	0	6	0	-3
O=C(COC(=O)COc1ccccc1Cl)Nc1ccccc1OC(F)F	26	100*	-4	22
Cc1ccc(C(=O)CSc2nc(C)cc(C)c2C(N)=O)cc1	49*	22	14	104*
COc1ccc(-n2c(=O)c(NC(=O)c3ccccc3)c3n(c2=S)CCCCC3)cc1	2	7	0	-12
COCCOc1cc(-n2cccc2)c(Cl)cc1Cl	-1	7	-4	-12
CCN(CC)C(=O)Cn1cc(C(=O)C(=O)NCCCn2ccnc2)c2ccccc21	0	8	-3	95*
Cc1nc(NCCc2ccccc2F)c(C#N)c(C)c1[N+](=O)[O-]	25	25	14	46*
O=C1SCCC1NC(=O)C(c1ccccc1)c1ccccc1 (stereo not given)	94*	40*	60*	14
O=C(CCS(=O)(=O)c1cccc2nsnc12)NC1CCCCCC1	41*	8	11	14
Cc1ccc(NC(=O)COC(=O)[C@H](C)N2C(=O)C3CC=CCC3C2=O)cc1S(=O)(=O)N(C)C (stereo not given in full)	-1	3	-2	3
CCOC(=O)c1cc(CC)sc1NC(=O)COC(=O)c1cc[n+]([O-])cc1	2	.	-3	-1
Cc1nn(Cc2ccc(C(=O)NN)cc2)c(C)c1Cl	3	12	5	3
CCc1ccc(N(C(C)=O)c2nc(CCl)cs2)cc1	88*	24	30	12
O=C(NC(=S)Nc1cc(C(F)(F)F)ccc1N1CCOCC1)c1ccco1	42*	28	7	11
CSc1nc(SCC(=O)NCc2ccco2)c2c3c(sc2n1)COC(C)(C)C3	-29	6	-1	-10
O=C(O)c1ccccc1SCC(=O)N1CCCCC1	0	8	5	2
Cc1ccc(C)c(NC(=O)/C(C#N)=C/c2cn(CC(=O)NCc3ccco3)c3ccccc23)c1	46*	1	12	31
SMILES	KLK5 inh	FXIIa inh	FXIa inh 1536	thrombin 1536
Cc1ccc2nc(C)/c(=N\O)c(C)nc2c1	51*	15	3	3
OCCCNC(=S)Nc1ccc(Br)cc1Cl	-2	5	0	-3
COc1cc(/C=C/C(=O)OCC(=O)NCCN2C(=O)CSC2=O)ccc1OC(F)F	18	19	28	30
COC(=O)/C=C1/S/C(=N/N=C/c2ccc(N(C)C)cc2)NC1=O	1	7	-3	11
Cc1cc(C)c(C(N)=O)c(SCC(=O)c2ccc(Cl)cc2)n1	-27	4	-7	-5
Fc1cc(F)c2nc(N3CCCC3)sc2c1	36	103*	32	1
O=C(COC(=O)Cn1cnc2ccccc2c1=O)Nc1cc(Cl)ccc1[N+](=O)[O-]	-8	10	9	65*
COc1cccc2sc(N(C)c3ccccc3)nc12	-7	26	15	-3
CCOC(=O)C1=C(CC)Nc2ccccc2N=C1NC(=O)CCN1C(=O)C2CCCCC2C1=O (stereo not given)	54*	24	32	36
CC1CCN(CC(=O)Nc2ccccc2C#N)CC1	23	24	14	43*
Cc1ccc(NC(=O)CCn2cccc2)cc1C	32	43*	14	32
CCCCC(CCC(=O)O)(C(=O)OCC)c1csc(Nc2ccc(C)cc2)n1 (stereo not given)	8	10	0	-10
Cc1ccc(-c2noc(CN3CCC(C(N)=O)CC3)n2)cc1	86*	26	2	104*
O=C(CSc1nnc(NC(=O)c2ccc(S(=O)(=O)N3CCOCC3)cc2)s1)Nc1ccccc1C(F)(F)F	3	3	4	-10
COCCn1c(N)c(C(=S)NC(=O)c2cccs2)c(=O)[nH]c1=O	90*	35	18	1
O=C(c1ccc(Cl)cc1)C1C2C(=O)N(c3ccccc3)C(=O)C2C2CCCN21 (stereo not given)	5	12	16	10
Cc1ccnc(NC(=O)C2CCCN(S(=O)(=O)c3cnc[nH]3)C2)c1 (stereo not given)	15	-8	-10	70*
Cc1ccc(NC(=S)NC(=O)c2ccccc2)cc1NC(=S)NC(=O)c1ccccc1	-14	-1	-3	-13
CC(C(=O)Oc1ccc2c(c1)OCO2)N1C(=O)c2ccccc2C1=O (stereo not given)	6	57*	32	0
Cc1ccc(C)c(Cn2c(CO)nc3ccccc32)c1	41*	-6	7	17
CCOc1cc(C(=O)NC)cc(OCC)c1OCC	44*	12	-8	22
CCN1CCCC1CN(Cc1cc2ccc(C)cc2[nH]c1=O)C(=S)Nc1cccc(OC)c1 (stereo not given)	-11	5	6	2
CC(=O)Nc1ccc(NC(=O)CSc2nccn2Cc2ccccc2)cc1	57*	3	4	15
CCCn1c(C)cc(C(=O)COc2ccc(-c3nnco3)cc2)c1C	1	11	5	3
COc1ccc(C(=O)CSc2nc3ncccc3[nH]2)cc1OC	19	102*	23	8
SMILES	KLK5 inh	FXIIa inh	FXIa inh 1536	thrombin 1536
COc1cc(CC(=O)Nc2nccs2)cc(OC)c1OC	43*	3	-1	5
O=C(C[n+]1cc(-c2ccccc2)n2c1CCC2)Nc1nc(-c2ccccc2)cs1	42*	41*	30	18
O=[N+]([O-])c1nn(-c2ccc(Cl)cc2)n(O)c1=NCc1cccnc1	-4	4	4	-10
CC(C)c1ccc(/C=N/NC(=O)CN(c2cccc(Cl)c2Cl)S(C)(=O)=O)cc1	13	2	-9	-1
O=C(COC(=O)CCC(=O)c1cccs1)Nc1ccccc1[N+](=O)[O-]	6	3	-1	42*
CC(=O)Nc1ccc(NC(=O)CSc2ccccn2)cc1	-4	-1	-11	-1
COc1ccc(C2C(=O)c3ccccc3C2=O)cc1OC	18	17	9	56*
Cc1cccc(CSCc2ccc(C(=O)NC3CCCC3)o2)c1	-9	9	3	6
O=S(=O)(c1ccccc1)c1cnc(-c2ccccc2)nc1N1CCCCC1	-16	-1	-2	1

From PubChem
